Results of several laboratories.
Protocols differ between the studies behind these lines.
Action: inhibitor
PARP2: Poly [ADP-ribose] polymerase 2 (PARP2, Homo sapiens, UniProt Q9UGN5)
CDK2: Cyclin-dependent kinase 2 (CDK2, Homo sapiens, UniProt P24941)

For `CC(=O)N1C(=O)NC(C)=C(C(=O)OCC(C)C)C1c1cccc([N+](=O)[O-])c1` (racemic), the IC50 was 1300 nM (Voltage-dependent L-type calcium channel subunit alpha-1C (Cacna1c, Rattus norvegicus, UniProt P22002); ion current; patch clamp).
`COc1ccc2c(=O)[nH]c3c(nnn3Cc3ccc(C)cc3)c2c1` gave an IC50 of > 10000 nM (PARP2; enzyme activity; fluorescence).
`Cc1n[nH]c2ccc3nc(-c4ccc(C(=O)NCCN(C)C)cc4)c4c(c3c12)CCC(C)(C)C4` gave an IC50 of > 1000 nM (CDK2; enzyme activity).
For `Cc1ccc(Cn2nnc3c4ccc(F)cc4c(=O)[nH]c32)cc1`, the IC50 was > 10000 nM (PARP2; enzyme activity).
For `NC(=O)c1cccnc1`, the IC50 was > 31600 nM (Nicotinamide N-methyltransferase (NNMT, Homo sapiens, UniProt P40261); enzyme activity in cells).
The IC50 of `Cn1cc(C2=C(c3cn(CCCSC(=N)N)c4ccccc34)C(=O)NC2=O)c2ccccc21` is reported as 54.4 nM (Mitogen-activated protein kinase kinase kinase kinase 1 (MAP4K1, Homo sapiens, UniProt Q92918); enzyme activity).
With `Cc1n[nH]c2ccc3nc(-c4ccc(C(=O)NCCN5CCCC5)cc4)c4c(c3c12)CCCC4` the IC50 was 310 nM (CDK2; enzyme activity).
`CCc1ccc(Cn2nnc3c4ccc(F)cc4c(=O)[nH]c32)cc1` gave an IC50 of > 10000 nM (PARP2; enzyme activity; fluorescence).
With `Cc1n[nH]c2ccc3nc(-c4ccc(C(=O)NCCN(C)C)cc4F)c4c(c3c12)CCCC4` the IC50 was 80 nM (CDK2; enzyme activity).
With `NC/C(=C\F)COc1cccc(Cn2c(=S)[nH]c(=O)c3[nH]cnc32)c1` the IC50 was > 100000 nM (Sodium channel protein type 5 subunit alpha (SCN5A, Homo sapiens, UniProt Q14524); ion current).
`Cc1cccc(Cn2nnc3c4ccc(F)cc4c(=O)[nH]c32)c1` has an IC50 of > 10000 nM (PARP2; enzyme activity).
`Cc1n[nH]c2ccc3nc(-c4ccc(C(=O)NCCN(C)C)cc4)c4c(c3c12)CCC(F)(F)C4` has an IC50 of 594 nM (CDK2; enzyme activity).
